The test system of one test is HT-29. Description: Cytotoxicity against human HT-29 cells after 96 hrs by SRB assay. The format is functional, cell-based. The note with it: HT-29, 96 h. A digest of the protocol: (§1)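 Photometric sulforhodamine B read-out of antiproliferative effect after 96 h of continuous treatment; EC₅₀ values in µM, averaged from three independent experiments each run in triplicate; the assay cut-off is EC₅₀ > 30 µM. Human tumour lines are tested alongside nonmalignant mouse NIH 3T3 fibroblasts.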

The test system of another test is MCF7. Briefly: Cytotoxicity against human MCF7 cells after 96 hrs by SRB assay. In kind it is functional, cell-based. The note with it: Homo sapiens, MCF7, 96 h; read-out: EC50. The procedure, abridged:
as §1

Another test has as its system HeLa. Description: Cytotoxicity against human HeLa cells after 96 hrs by SRB assay. The format is functional, cell-based. A digest of the protocol:
as §1

Test [1] in a line: Cytotoxicity against human 518A2 cells after 96 hrs by SRB assay. The note with it: Homo sapiens, 518A2, 96 h; read-out: EC50. The format is functional, cell-based. A digest of the protocol: as §1
Test [2] can be described thus: Cytotoxicity against mouse NIH/3T3 cells after 96 hrs by SRB assay. In kind it is cell-based, NIH3T3. The note with it: Mus musculus, NIH3T3, 96 h; read-out: EC50. The procedure, abridged:
as §1

The test system of the next test is A2780. Briefly: Cytotoxicity against human A2780 cells after 96 hrs by SRB assay. The format is functional, cell-based. The note with it: Homo sapiens, A2780, 96 h; read-out: EC50. A digest of the protocol:
as §1

A further test relates to A549. Briefly: Cytotoxicity against human A549 cells after 96 hrs by SRB assay. In kind it is functional, cell-based. The note with it: Homo sapiens, A549, 96 h; read-out: EC50. The procedure, abridged:
as §1

Some results are limits rather than exact numbers.

With `C=C(C)[C@@H]1CC[C@]2(COC(=O)NCC)CC[C@]3(C)[C@H](CC[C@@H]4[C@@]5(C)CCC(=O)C(C)(C)[C@@H]5CC[C@]43C)[C@@H]12`, the EC50 came to 11.5 µM in the test on HT-29; 19.7 µM in the test on MCF7; 13.4 µM in the test on HeLa; 16.6 µM in test [1]; 4.6 µM in test [2]; 8.3 µM in the test with A2780. For the same compound, the EC50 in the test on A549 worked out at 20.3 µM.

On to `C=C(C)[C@@H]1CC[C@]2(COC(=O)NCCCCCC)CC[C@]3(C)[C@H](CC[C@@H]4[C@@]5(C)CC[C@H](OC(C)=O)C(C)(C)[C@@H]5CC[C@]43C)[C@@H]12`, for which the EC50 (with HT-29; with MCF7; in the test on HeLa; in test [1]; in test [2]; with A2780) was greater than 30 µM each time. For the same compound, the 50% effective concentration (EC50) in the test with A549 was greater than 30 µM.

For `C=C(C)[C@@H]1CC[C@]2(COC(=O)Nc3ccccc3)CC[C@]3(C)[C@H](CC[C@@H]4[C@@]5(C)CCC(=O)C(C)(C)[C@@H]5CC[C@]43C)[C@@H]12`, the concentration giving a half-maximal response (EC50) (in the test with HT-29; in the test on MCF7; in the test on HeLa; in test [1]; in test [2]; in the test with A2780) was greater than 30 µM throughout. Further, the EC50 in the test with A549 is greater than 30 µM.

Regarding `C=C(C)[C@@H]1CC[C@]2(COC(=O)Nc3ccccc3)CC[C@]3(C)[C@H](CC[C@@H]4[C@@]5(C)CC[C@H](OC(C)=O)C(C)(C)[C@@H]5CC[C@]43C)[C@@H]12`, the EC50 (in the test on HT-29; in the test with MCF7; in the test on HeLa; in test [1]; in test [2]; with A2780) was greater than 30 µM throughout. For the same compound, in the test with A549, the EC50 is greater than 30 µM.

For `C=C(C)[C@@H]1CC[C@]2(COC(=O)NCCCC)CC[C@]3(C)[C@H](CC[C@@H]4[C@@]5(C)CC[C@H](OC(C)=O)C(C)(C)[C@@H]5CC[C@]43C)[C@@H]12`, the EC50 (with HT-29; in the test with MCF7; with HeLa; in test [1]; in test [2]; in the test on A2780) was greater than 30 µM each time. Moreover, in the test with A549, the EC50 is greater than 30 µM.

Turning to `C=C(C)[C@@H]1CC[C@]2(C(N)=O)CC[C@]3(C)[C@H](CC[C@@H]4[C@@]5(C)CCC(=O)C(C)(C)[C@@H]5CC[C@]43C)[C@@H]12`, the half-maximal effective concentration (EC50) in the test with HT-29 was 17.9 µM; in the test on MCF7, 10.3 µM; in the test on HeLa, 22.9 µM; in test [1] it was 21.5 µM; in test [2] it was 17.7 µM; in the test on A2780, 15.6 µM. Also, in the test on A549, the EC50 was determined as 14.7 µM.

`C=C(C)[C@@H]1CC[C@]2(COC(=O)NCCC)CC[C@]3(C)[C@H](CC[C@@H]4[C@@]5(C)CC[C@H](O)C(C)(C)[C@@H]5CC[C@]43C)[C@@H]12`: the EC50 in the test on HT-29 is 16.3 µM; with MCF7, 15.5 µM; in the test with HeLa it was 9.4 µM; in test [1], 15.9 µM; in test [2] it was 7.3 µM; in the test with A2780, 10.6 µM. The EC50 with A549 was found to be 14.2 µM.

Consider `C=C(C)[C@@H]1CC[C@]2(C(N)=O)CC[C@]3(C)[C@H](CC[C@@H]4[C@@]5(C)CC[C@H](OC(C)=O)C(C)(C)[C@@H]5CC[C@]43C)[C@@H]12`, for which the EC50 with HT-29 came to 11.5 µM; in the test with MCF7, 11.1 µM; with HeLa, 12 µM; in test [1] it was 13.4 µM; in test [2], 20 µM; in the test on A2780, 5.7 µM. Further, the EC50 in the test with A549 is 12.4 µM.

For the compound `C=C(C)[C@@H]1CC[C@]2(COC(=O)NCCCC)CC[C@]3(C)[C@H](CC[C@@H]4[C@@]5(C)CC[C@H](OC(=O)NCCCC)C(C)(C)[C@@H]5CC[C@]43C)[C@@H]12`, the EC50 (in the test with HT-29; with MCF7; in the test on HeLa; in test [1]; in test [2]; in the test with A2780) was greater than 30 µM in each case. For the same compound, in the test with A549, the EC50 was greater than 30 µM.

`C=C(C)[C@@H]1CC[C@]2(C(=O)NCc3ccccc3)CC[C@]3(C)[C@H](CC[C@@H]4[C@@]5(C)CC[C@H](OC(C)=O)C(C)(C)[C@@H]5CC[C@]43C)[C@@H]12`: the EC50 was greater than 30 µM in the test with HT-29; greater than 30 µM with MCF7; 16.9 µM in the test on HeLa; 6.2 µM in test [1]; greater than 30 µM in test [2]; 6.2 µM in the test with A2780. In addition, in the test with A549, the EC50 came out at 10.3 µM.

For the compound `C=C(C)[C@@H]1CC[C@]2(COC(=O)NCCCCCC)CC[C@]3(C)[C@H](CC[C@@H]4[C@@]5(C)CCC(=O)C(C)(C)[C@@H]5CC[C@]43C)[C@@H]12`, the EC50 (in the test on HT-29; in the test with MCF7; in the test on HeLa; in test [1]; in test [2]; in the test with A2780) was greater than 30 µM in each case. Further, the concentration for a half-maximal effect (EC50) in the test on A549 was greater than 30 µM.

Turning to `C=C(C)[C@@H]1CC[C@]2(COC(=O)NCC)CC[C@]3(C)[C@H](CC[C@@H]4[C@@]5(C)CC[C@H](OC(C)=O)C(C)(C)[C@@H]5CC[C@]43C)[C@@H]12`, the EC50 is greater than 30 µM with HT-29; 20.4 µM in the test on MCF7; 17 µM in the test with HeLa; 10.2 µM in test [1]; greater than 30 µM in test [2]; 11.1 µM with A2780. In the test on A549, the EC50 is 14.1 µM.

Turning to `C=C(C)[C@@H]1CC[C@]2(COC(=O)NCCCC)CC[C@]3(C)[C@H](CC[C@@H]4[C@@]5(C)CCC(=O)C(C)(C)[C@@H]5CC[C@]43C)[C@@H]12`, the concentration for a half-maximal effect (EC50) (in the test on HT-29; in the test with MCF7; in the test with HeLa; in test [1]; in test [2]; with A2780) was greater than 30 µM in each case. Further, in the test with A549, the EC50 is greater than 30 µM.

In the case of `C=C(C)[C@@H]1CC[C@]2(COC(=O)NCCC)CC[C@]3(C)[C@H](CC[C@@H]4[C@@]5(C)CC[C@H](OC(C)=O)C(C)(C)[C@@H]5CC[C@]43C)[C@@H]12`, the EC50 (with HT-29; in the test with MCF7; with HeLa; in test [1]; in test [2]; in the test with A2780) was greater than 30 µM throughout. In the test with A549, the EC50 is greater than 30 µM.

Turning to `C=C(C)[C@@H]1CC[C@]2(C(=O)NCc3ccccc3)CC[C@]3(C)[C@H](CC[C@@H]4[C@@]5(C)CCC(=O)C(C)(C)[C@@H]5CC[C@]43C)[C@@H]12`, the EC50 with HT-29 is greater than 30 µM; with MCF7, greater than 30 µM; in the test with HeLa it was greater than 30 µM; in test [1] it was greater than 30 µM; in test [2] it was greater than 30 µM; in the test with A2780, 7.4 µM. Besides, the 50% effective concentration (EC50) in the test with A549 is greater than 30 µM.

In the case of `C=C(C)[C@@H]1CC[C@]2(COC(=O)NCCC)CC[C@]3(C)[C@H](CC[C@@H]4[C@@]5(C)CC[C@H](OC(=O)NCCC)C(C)(C)[C@@H]5CC[C@]43C)[C@@H]12`, the EC50 is greater than 30 µM with HT-29; greater than 30 µM in the test on MCF7; greater than 30 µM with HeLa; greater than 30 µM in test [1]; greater than 30 µM in test [2]; 19.4 µM in the test with A2780. In addition, the EC50 with A549 was greater than 30 µM.

Consider `C=C(C)[C@@H]1CC[C@]2(COC(=O)NCC)CC[C@]3(C)[C@H](CC[C@@H]4[C@@]5(C)CC[C@H](O)C(C)(C)[C@@H]5CC[C@]43C)[C@@H]12`, for which the EC50 in the test on HT-29 was greater than 30 µM; in the test with MCF7, 12.1 µM; in the test with HeLa, greater than 30 µM; in test [1], 12.5 µM; in test [2], 8.8 µM; in the test on A2780, 4.6 µM. The EC50 in the test on A549 worked out at 12 µM.

Regarding `C=C(C)[C@@H]1CC[C@]2(COC(=O)NCCC)CC[C@]3(C)[C@H](CC[C@@H]4[C@@]5(C)CCC(=O)C(C)(C)[C@@H]5CC[C@]43C)[C@@H]12`, the EC50 (with HT-29; in the test on MCF7; with HeLa; in test [1]; in test [2]; in the test on A2780) was greater than 30 µM in each case. In addition, in the test with A549, the EC50 is greater than 30 µM.

For `C=C(C)[C@@H]1CC[C@]2(COC(=O)NCCCCCC)CC[C@]3(C)[C@H](CC[C@@H]4[C@@]5(C)CC[C@H](OC(=O)NCCCCCC)C(C)(C)[C@@H]5CC[C@]43C)[C@@H]12`, the EC50 (in the test with HT-29; with MCF7; in the test with HeLa; in test [1]; in test [2]; with A2780) was greater than 30 µM each time. In addition, in the test on A549, the EC50 is greater than 30 µM.

As for `C=C(C)[C@@H]1CC[C@]2(C(N)=O)CC[C@]3(C)[C@H](CC[C@@H]4[C@@]5(C)CC[C@H](O)C(C)(C)[C@@H]5CC[C@]43C)[C@@H]12`, the concentration for a half-maximal effect (EC50) with HT-29 was determined as 10.2 µM; in the test with MCF7, 10.7 µM; with HeLa, 11.2 µM; in test [1], 9.9 µM; in test [2], 10.7 µM; in the test with A2780, 15.7 µM. In addition, the concentration giving a half-maximal response (EC50) in the test on A549 turned out to be 8.2 µM.

On to `C=C(C)[C@@H]1CC[C@]2(COC(=O)NCC)CC[C@]3(C)[C@H](CC[C@@H]4[C@@]5(C)CC[C@H](OC(=O)NCC)C(C)(C)[C@@H]5CC[C@]43C)[C@@H]12` [BIS(ETHYLCARBAMATE)BETULIN], for which the EC50 was 8.3 µM in the test with HT-29; 23.3 µM in the test on MCF7; 17.8 µM in the test with HeLa; 12.6 µM in test [1]; greater than 30 µM in test [2]; 5.8 µM in the test on A2780. The 50% effective concentration (EC50) in the test on A549 was found to be 10.7 µM.
